Each structure is given as a SMILES string. Calls of active or inactive are those of the source.

Here are results for three molecules from ChEMBL document CHEMBL5046302, “Identification and Evaluation of Brominated Carbazoles as a Novel Antibiotic Adjuvant Scaffold in MRSA” (2022).

Format in all cases: functional
Test [1] relates to Staphylococcus aureus. The test is described as follows: Potentiation of cefoxitin induced antibacterial activity against methicillin-resistant Staphylococcus aureus USA100 assessed as fold change in cefoxitin MIC at 50 uM after 18 hrs by CLSI protocol based broth microdilution assay.
The test system of test [2] is Staphylococcus aureus. The test is described as follows: Potentiation of oxacillin induced antibacterial activity against methicillin-resistant Staphylococcus aureus COL assessed as oxacillin MIC at 50 uM after 18 hrs by CLSI protocol based broth microdilution assay. For orientation: Dilution methods test growth across graded concentrations, often in twofold steps.

The subject of test [3] is Staphylococcus aureus. Description: Potentiation of methicillin induced antibacterial activity against methicillin-resistant Staphylococcus aureus USA300 assessed as methicillin MIC at 50 uM after 18 hrs by CLSI protocol based broth microdilution assay.
Test [4] has as its system Staphylococcus aureus. Description: Potentiation of oxacillin induced antibacterial activity against methicillin-resistant Staphylococcus aureus USA300 harboring stk1 deletion mutant co-transfected with a plasmid bearing stk1 assessed as oxacillin MIC at 50 uM after 18 hrs by CLSI protocol based broth microdilution assay. The method in brief:
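Oxacillin MIC by broth microdilution in the USA300 Δstk1 strain complemented with plasmid-borne stk1, with stk1 expression induced. Tested with and without carbazole at 50 μM. Fold change in MIC is taken relative to oxacillin alone.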

Test [5] deals with Staphylococcus aureus. Description: Potentiation of methicillin induced antibacterial activity against methicillin-resistant Staphylococcus aureus ATCC 43300 assessed as fold change in methicillin MIC at 50 uM after 18 hrs by CLSI protocol based broth microdilution assay.
Test [6] deals with Staphylococcus aureus. Description: Potentiation of methicillin induced antibacterial activity against methicillin-resistant Staphylococcus aureus COL assessed as methicillin MIC at 50 uM after 18 hrs by CLSI protocol based broth microdilution assay.
For test [7], the system named is Staphylococcus aureus. Description: Potentiation of ampicillin induced antibacterial activity against methicillin-resistant Staphylococcus aureus USA300 assessed as ampicillin MIC at 50 uM after 18 hrs by CLSI protocol based broth microdilution assay.
The subject of test [8] is Staphylococcus aureus. Description: Upregulation of blaZ gene expression in methicillin-resistant Staphylococcus aureus USA100 at 50 uM by RT-PCR method.
The test system of test [9] is Staphylococcus aureus. Description: Potentiation of oxacillin induced antibacterial activity against methicillin-resistant Staphylococcus aureus ATCC 43300 assessed as oxacillin MIC at 50 uM after 18 hrs by CLSI protocol based broth microdilution assay.
Test [10] relates to Staphylococcus aureus. Description: Potentiation of methicillin induced antibacterial activity against methicillin-resistant Staphylococcus aureus ATCC 43300 assessed as methicillin MIC at 50 uM after 18 hrs by CLSI protocol based broth microdilution assay.
For test [11], the system named is Staphylococcus aureus. The test is described as follows: Potentiation of cefoxitin induced antibacterial activity against methicillin-resistant Staphylococcus aureus COL assessed as fold change in cefoxitin MIC at 50 uM after 18 hrs by CLSI protocol based broth microdilution assay.
Test [12] has as its system Staphylococcus aureus. Description: Potentiation of ceftazidime induced antibacterial activity against methicillin-resistant Staphylococcus aureus USA300 assessed as fold change in ceftazidime MIC at 50 uM after 18 hrs by CLSI protocol based broth microdilution assay.
The subject of test [13] is Staphylococcus aureus. The test is described as follows: Upregulation of mecA gene expression in methicillin-resistant Staphylococcus aureus ATCC 43300 at 50 uM by RT-PCR method.
Test [14] concerns Staphylococcus aureus. The test is described as follows: Potentiation of ampicillin induced antibacterial activity against methicillin-resistant Staphylococcus aureus USA100 assessed as ampicillin MIC at 25 uM after 18 hrs by CLSI protocol based broth microdilution assay.
Test [15] has as its system Staphylococcus aureus. The test is described as follows: Upregulation of mecA gene expression in methicillin-resistant Staphylococcus aureus COL at 25 uM by RT-PCR method.
The test system of test [16] is Staphylococcus aureus. The test is described as follows: Potentiation of cefoxitin induced antibacterial activity against methicillin-resistant Staphylococcus aureus COL assessed as cefoxitin MIC at 25 uM after 18 hrs by CLSI protocol based broth microdilution assay.
Test [17] concerns Staphylococcus aureus. Description: Potentiation of oxacillin induced antibacterial activity against methicillin-resistant Staphylococcus aureus COL assessed as oxacillin MIC at 25 uM after 18 hrs by CLSI protocol based broth microdilution assay.
Test [18] concerns Staphylococcus aureus. The test is described as follows: Potentiation of cefoxitin induced antibacterial activity against methicillin-resistant Staphylococcus aureus USA300 assessed as cefoxitin MIC at 25 uM after 18 hrs by CLSI protocol based broth microdilution assay.
The subject of test [19] is Staphylococcus aureus. Description: Potentiation of ceftazidime induced antibacterial activity against methicillin-resistant Staphylococcus aureus ATCC 43300 assessed as ceftazidime MIC at 25 uM after 18 hrs by CLSI protocol based broth microdilution assay.
Test [20] has as its system Staphylococcus aureus. Description: Potentiation of oxacillin induced antibacterial activity against methicillin-resistant Staphylococcus aureus ATCC 43300 assessed as oxacillin MIC at 25 uM after 18 hrs by CLSI protocol based broth microdilution assay.
Test [21] has as its system Staphylococcus aureus. Description: Potentiation of cefoxitin induced antibacterial activity against methicillin-resistant Staphylococcus aureus COL assessed as fold change in cefoxitin MIC at 25 uM after 18 hrs by CLSI protocol based broth microdilution assay.
The test system of test [22] is Staphylococcus aureus. The test is described as follows: Potentiation of oxacillin induced antibacterial activity against methicillin-resistant Staphylococcus aureus USA300 harboring stk1 deletion mutant assessed as fold change in oxacillin MIC at 25 uM after 18 hrs by CLSI protocol based broth microdilution assay.
In test [23] the test system is Staphylococcus aureus. The test is described as follows: Upregulation of mecA gene expression in methicillin-resistant Staphylococcus aureus USA300 at 25 uM by RT-PCR method.
Test [24] concerns Staphylococcus aureus. The test is described as follows: Potentiation of ampicillin induced antibacterial activity against methicillin-resistant Staphylococcus aureus USA300 assessed as fold change in ampicillin MIC at 25 uM after 18 hrs by CLSI protocol based broth microdilution assay.
The test system of test [25] is Staphylococcus aureus. Description: Potentiation of cefoxitin induced antibacterial activity against methicillin-resistant Staphylococcus aureus ATCC 43300 assessed as fold change in cefoxitin MIC at 25 uM after 18 hrs by CLSI protocol based broth microdilution assay.
Test [26] has as its system Staphylococcus aureus. Description: Potentiation of cefoxitin induced antibacterial activity against methicillin-resistant Staphylococcus aureus USA100 assessed as fold change in cefoxitin MIC at 25 uM after 18 hrs by CLSI protocol based broth microdilution assay.
Test [27] has as its system Staphylococcus aureus. The test is described as follows: Potentiation of ceftazidime induced antibacterial activity against methicillin-resistant Staphylococcus aureus USA100 assessed as ceftazidime MIC at 25 uM after 18 hrs by CLSI protocol based broth microdilution assay.
Test [28] relates to Staphylococcus aureus. The test is described as follows: Potentiation of ceftazidime induced antibacterial activity against methicillin-resistant Staphylococcus aureus USA300 assessed as ceftazidime MIC at 25 uM after 18 hrs by CLSI protocol based broth microdilution assay.
The subject of test [29] is Staphylococcus aureus. Description: Potentiation of oxacillin induced antibacterial activity against methicillin-resistant Staphylococcus aureus USA100 assessed as fold change in oxacillin MIC at 25 uM after 18 hrs by CLSI protocol based broth microdilution assay.
Test [30] concerns Staphylococcus aureus. The test is described as follows: Potentiation of ampicillin induced antibacterial activity against methicillin-resistant Staphylococcus aureus USA100 assessed as fold change in ampicillin MIC at 25 uM after 18 hrs by CLSI protocol based broth microdilution assay.
For test [31], the system named is Staphylococcus aureus. The test is described as follows: Potentiation of oxacillin induced antibacterial activity against methicillin-resistant Staphylococcus aureus ATCC 43300 assessed as fold change in oxacillin MIC at 25 uM after 18 hrs by CLSI protocol based broth microdilution assay.
The test system of test [32] is Staphylococcus aureus. Description: Potentiation of methicillin induced antibacterial activity against methicillin-resistant Staphylococcus aureus ATCC 43300 assessed as methicillin MIC at 25 uM after 18 hrs by CLSI protocol based broth microdilution assay.

For `Brc1cccc2c1[nH]c1ccccc12`, the “fold change (FC)” value in test [1] was determined as 16; in test [5] it was 1; in test [11], 1; in test [12] it was 1. Further, the MIC (usually the smallest concentration in the dilution series that meets the test's criterion for growth inhibition) was found to be 512 µg/mL in test [2]; 8 µg/mL in test [3]; 1 µg/mL in [4]; 1020 µg/mL in test [6]; 8 µg/mL in test [7]; 4 µg/mL in [9]. Further, in test [10], the MIC came to 4 µg/mL. The result in [8] and in [13] was inactive.

`Brc1cccc2[nH]c3ccccc3c12`: the MIC in test [14] was found to be 8 µg/mL; in test [16], 256 µg/mL; in test [17], 512 µg/mL; in [18] it was 8 µg/mL; in [19], 64 µg/mL; in [20], 4 µg/mL. Further, the MIC in test [27] was found to be 512 µg/mL; in test [28], 256 µg/mL; in test [32] it was 4 µg/mL. For the same molecule, the outcome in test [15] and in test [23] was inactive. The “fold change (FC)” value is 1 in [21]; 1 in [22]; 4 in test [24]; 4 in [25]; 4 in test [26]; 16 in [29]. Besides, the “fold change (FC)” value in [30] and in [31] was 4 each time.

Turning to `Brc1ccc2[nH]c3ccc(Br)cc3c2c1`, the “fold change (FC)” value in test [1] was found to be 2; in test [5] it was 1; in test [11], 1; in [12], 1. Besides, the MIC turned out to be 128 µg/mL in test [2]; 8 µg/mL in test [3]; 1020 µg/mL in [6]; 8 µg/mL in test [7]; 8 µg/mL in test [9]; 2 µg/mL in test [10].
